Compound activity from PubChem.
Shown are actives, neighbours in structure and some others; about 5.8% of the full set was active somewhere.
Pf Dd2 inh: P. falciparum Dd2 growth inhibitors, primary screen, SYBR Green fluorescence, single dose replicates. 72 h; stronger effect = lower value. activity change, % at 10 µM. 94,000 tested, 2.3% active; in the data active = activity change below about -80%
Tcruzi prolif: T. cruzi intracellular proliferation inhibitors, primary screen, cell-based, beta-gal Tulahuen parasites, NIH3T3 host, luminescence; T. cruzi beta-gal in NIH3T3, GalScreen luminescence, 90 h; inhibition, % at 8.34 µM; 77,000 tested, 5.9% active;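 active = mean inhibition above about 93%, with at least 55% of replicates each passing it, limit read from the data, passing the limit was not always enough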
KDM4C inh: inhibitors of GASC-1 (KDM4C) histone demethylase, primary screen, biochemical, single concentration HTS; Lysine-specific demethylase 4C (Homo sapiens), Q9H3R0; GST-KDM4C 2-372, H3K9me3 peptide, LANCE TR-FRET; inhibition, % at 12.5 µM; 96,000 tested, 0.15% active; AID 720574, 2013;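 active = mean replicate inhibition above about 25%, with at least 55% of replicates also reaching it, limit read from the data, passing the limit was not always enough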
Target sequence (Q9H3R0 2-372 limits assumed): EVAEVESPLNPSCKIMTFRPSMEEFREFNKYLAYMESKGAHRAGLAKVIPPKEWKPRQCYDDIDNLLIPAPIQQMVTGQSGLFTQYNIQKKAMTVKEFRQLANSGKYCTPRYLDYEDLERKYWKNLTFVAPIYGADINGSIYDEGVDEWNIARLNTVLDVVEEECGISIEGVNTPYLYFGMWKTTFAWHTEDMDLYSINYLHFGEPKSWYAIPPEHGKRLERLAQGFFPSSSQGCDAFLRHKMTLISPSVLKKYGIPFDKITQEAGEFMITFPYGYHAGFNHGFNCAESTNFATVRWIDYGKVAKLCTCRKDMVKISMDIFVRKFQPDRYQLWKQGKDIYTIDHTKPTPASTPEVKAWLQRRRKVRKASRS
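reagent = H3K9me3 peptide substrate, Fe(II), 2-oxoglutarate | system = GST-tagged GASC-1 (JMJD2C) catalytic fragment, aa 2-372 | amount = enzyme final amount 10 nM | read-out = Fall in 671/618 emission ratio as inhibition | medium = HEPES buffer, pH 7.5, plus ascorbate | schedule = 30 min reaction, 60 min detection, RT | measured by = LANCE TR-FRET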
IDH1 mut inh: inhibitors of IDH1 R132H reductase, primary screen, biochemical, plate reader, single point; 70,000 tested, 0.18% active; inhibition, % at 10 µM; AID 624101, 2012; diaphorase/resazurin fluorescence, 60 min; in the data active = inhibition above about 34%;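 note: 0% = DMSO and 100% = no enzyme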
* hit, by the source's call; . = no result shown.

SMILES	Pf Dd2 inh	Tcruzi prolif	KDM4C inh	IDH1 mut inh
Cc1noc(C)c1S(=O)(=O)N(C)C[C@H]1OCCCC[C@@H](C)Oc2ccc(NC(=O)C3CCCCC3)cc2C(=O)N([C@@H](C)CO)C[C@@H]1C	-81.9*	58.6	-0.6	.
O=C(C[C@H]1CC[C@H]2[C@@H](COC[C@H](O)CN2C(=O)c2ccccc2F)O1)NCc1ccc(-c2ccccc2)cc1	-55.4	.	-2.0	.
CCCNC(=O)N1CCC2(CC1)CN(Cc1cccc(F)c1)[C@H](CO)c1[nH]c3cc(OC)ccc3c12	-83.1*	.	0.1	.
C[C@H]1CN([C@@H](C)CO)C(=O)Cc2cc(NC(=O)CCC(F)(F)F)ccc2O[C@H]1CN(C)S(C)(=O)=O	-87.3*	-1.0	2.9	-0.7
CCCN(C)C[C@H]1OCCCC[C@H](C)Oc2ccc(NS(=O)(=O)c3ccc(OC)cc3)cc2C(=O)N([C@H](C)CO)C[C@H]1C	-86.3*	81.6	1.3	0.3
CC(C)c1cn(CC[C@@H]2CC[C@H](N)[C@@H](CO)O2)nn1	21.0	-16.4	38.3*	0.9
CCC(=O)N1CCC2(CC1)CN(S(=O)(=O)c1ccccc1)[C@@H](CO)c1[nH]c3cc(OC)ccc3c12	-91.6*	.	1.2	.
COC(=O)c1ccc(NC(=O)CN2C(=O)C3C4CC(c5ccccc5)C(C4)C3C2=O)cc1 (centres undefined)	.	.	.	0.3
C[C@H]1CN([C@@H](C)CO)C(=O)c2cc(NC(=O)Cc3cn(C)c4ccccc34)ccc2O[C@H]1CN(C)S(=O)(=O)c1ccccc1	-91.1*	79.5	.	-40.1
Cc1ccc(-c2ccc3c(c2)O[C@@H](CN(C)C(=O)Nc2ccc(F)cc2)[C@H](C)CN([C@H](C)CO)S3(=O)=O)cc1	-61.8	63.6	-0.2	-1.1
C[C@@H]1CN([C@@H](C)CO)C(=O)c2cccc(NC(=O)CCCCCC(=O)Nc3ccccc3N)c2O[C@@H]1CN(C)Cc1ccc(Oc2ccccc2)cc1	-91.0*	.	-0.8	.
O=C(NC[C@@H]1[C@H](c2ccccc2)[C@H](CO)N1C(=O)Cc1cccnc1)C1CC1	-0.7	-6.6	1.9	.
CCOc1ccc(Nc2nc(CSc3nc4ccccc4c(=O)n3-c3ccccc3)cs2)cc1	.	.	.	1.4
CC(C)NC(=O)Nc1cccc2c1O[C@@H](CN(C)CC1CCCCC1)[C@@H](C)CN([C@H](C)CO)C2=O	-0.2	-19.4	-0.7	.
C[C@H](CO)N1C[C@H](C)[C@@H](CN(C)C(=O)Nc2cccc(C(F)(F)F)c2)OCc2ccccc2-c2c(n(C)c3ccccc23)C1=O	-85.5*	.	-2.4	.
C[C@H](CO)N1C[C@H](C)[C@@H](CN(C)S(=O)(=O)c2ccc(Cl)cc2)OCc2ccccc2-c2c(n(C)c3ccccc23)C1=O	-85.2*	80.6	-1.2	.
COc1ccccc1NC(=O)CSc1nc2ccc([N+](=O)[O-])cc2[nH]1	.	.	.	0.3
C=C/C=C/[C@@H]1C(=C)CN([C@@H](Cc2ccc(N=[N+]=[N-])cc2)C(=O)OC)[C@H]1[C@@H](O)Cc1ccccc1	.	.	.	-0.5
O=C(O)CCc1ccc(-c2ccc(F)cc2)n1-c1ccc(C(=O)O)cc1	.	.	.	0.6
C/C=C/c1ccc2c(c1)O[C@@H](CN(C)C(=O)c1ccccc1)[C@H](C)CN([C@@H](C)CO)S2(=O)=O	-30.5	.	-1.2	-3.1
CN(C)c1ccc2c(c1)[C@H]1C[C@H](CC(=O)N3CCCCC3)O[C@H](CO)[C@H]1O2	12.9	.	30.8*	.
CCOC(=O)c1c(NC(=O)CSc2nc3ccccc3c(=O)[nH]2)sc2c1CCCC2	.	.	.	-0.3
Cn1c(SCC(=O)N2CCc3ccccc32)nnc1-c1ccc(NC(=O)c2ccc(F)cc2)cc1	.	.	.	0.0
Cc1ccc(S(=O)(=O)N(C)C[C@H]2OCCCC[C@H](C)Oc3ccc(NC(=O)Nc4ccc5c(c4)OCO5)cc3C(=O)N([C@H](C)CO)C[C@@H]2C)cc1	-24.7	.	-1.4	.
CN(C)c1ccc2c(c1)[C@H]1C[C@H](CC(=O)NCc3ccccc3)O[C@H](CO)[C@H]1O2	-52.8	51.3	44.4*	-1.2
SMILES	Pf Dd2 inh	Tcruzi prolif	KDM4C inh	IDH1 mut inh
COc1ccc2c3c([nH]c2c1)[C@H](CO)N(Cc1cc(F)ccc1F)CC31CCN(C(=O)CN(C)C)CC1	-80.7*	.	0.6	.
O=C(CSc1nnc(-c2cccnc2)o1)c1ccc2c(c1)OCCO2	.	.	.	0.1
O=C(C[C@H]1CC[C@H]2[C@@H](COC[C@@H](O)CN2S(=O)(=O)c2cccc(F)c2)O1)Nc1ccc(-c2ccccc2)cc1	-15.3	74.4	-0.6	.
CCC(=O)NC(c1ccccc1OC)c1c(O)ccc2ccccc12 (centres undefined)	.	.	.	3.0
COc1ccc(NC(=O)N(C)C[C@@H]2OCCCC[C@H](C)Oc3ccc(NC(=O)c4ccccc4)cc3C(=O)N([C@@H](C)CO)C[C@@H]2C)cc1	-84.4*	47.8	5.1	.
COc1ccc2c3c([nH]c2c1)[C@H](CO)N(Cc1ccccc1)CC31CN(C(=O)Cc2ccccc2)C1	28.1	.	.	.
COc1ccc2c3c([nH]c2c1)[C@H](CO)N(C(C)=O)CC31CCN(C(=O)Nc2ccccc2F)CC1	-88.8*	.	0.4	.
C/C=C/c1ccc2c(c1)O[C@H](CN(C)C(=O)c1ccncc1)[C@@H](C)CN([C@H](C)CO)S2(=O)=O	4.2	60.6	0.2	-0.3
O=C(O)C[C@@H]1C[C@@H]2c3cc(NC(=O)CC4CC4)ccc3O[C@@H]2[C@@H](CO)O1	-1.6	-5.6	37.7*	60.5*
C[C@@H]1CN([C@H](C)CO)C(=O)c2c(c3ccccc3n2C)-c2ccccc2CO[C@@H]1CN(C)Cc1cccc(F)c1	-88.2*	.	-1.6	.
CS(=O)(=O)N(CC(=O)Nc1cccc(C(F)(F)F)c1)c1ccc(F)c(Cl)c1	.	.	.	0.3
COc1ccc(C#Cc2cccc(-c3nc(C(=O)O)cc4c3[C@H](CCO)N(S(=O)C(C)(C)C)C4)c2)cc1OC (some centres undefined)	.	59.5	13.1	.
C[C@@H]1CN([C@@H](C)CO)C(=O)c2cccc(NC(=O)C3CCCCC3)c2O[C@H]1CN(C)Cc1ccc(C(=O)Nc2ccccc2N)cc1	-87.0*	72.0	-3.3	0.1
COCCCN1C(=O)c2oc3ccc(Br)cc3c(=O)c2C1c1cccc([N+](=O)[O-])c1 (centres undefined)	.	.	.	2.4
C[C@H](CO)N1C[C@H](C)[C@@H](CN(C)Cc2ccc(C(=O)Nc3ccccc3N)cc2)Oc2ccc(NC(=O)C3CCCCC3)cc2CC1=O	-84.9*	89.1	1.3	0.8
